ChEMBL document CHEMBL4414663, “Pyrazole-4-Carboxamide (YW2065): A Therapeutic Candidate for Colorectal Cancer via Dual Activities of Wnt/β-Catenin Signaling Inhibition and AMP-Activated Protein Kinase (AMPK) Activation” (J Med Chem, 2019)
Calls of active or inactive are those of the source. The calls are words filed in the database; no cut-off is given here.

Tests used:
SW480 [1] = test: Growth inhibition of human SW480 cells at 50 uM by Cell-titer-fluor reagent based assay relative to control; assay type: functional; settings: read-out: GI
SW480 [2] = test: Growth inhibition of human SW480 cells by Cell-titer-fluor reagent based assay; assay type: functional
[3] = Inhibition of Wnt/beta-Catenin signaling in human SW480 cells incubated for 24 hrs by TCF/LEF dual-luciferase reporter assay; assay type: cell-based; settings: SW480, 24 h
Outline: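 SW480 or SW620 cells seeded at 200,000/well and transiently transfected 24 h later with TOPflash firefly luciferase plus pRLTK-Renilla using lipofectamine 2000. After 16 h the medium was replaced with compound at a range of concentrations, three replicates each. Dual firefly/Renilla luciferase read 24 h later.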

SW-620 [4] = test: Induction of Axin-1 protein expression in human SW620 cells by Western blot analysis; assay type: functional, cell-based
Outline: (§1)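 SW620 cells in RPMI 1640 with 10% FBS, treated over a concentration range. Lysed in RIPA with protease inhibitors, 20 µL of 2 mg/mL protein run on 7.5% SDS-PAGE, transferred to nitrocellulose, blocked in 5% BSA. Rabbit primaries (Axin-1, ACC, pACC, AMPK, pAMPK at 1:1,000; β-actin 1:2,000) overnight at 4 °C, HRP secondary 1:8000 for 2 h, ECL.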

Homo sapiens [5] = species on record: Homo sapiens; test: Inhibition of Wnt/beta-Catenin signaling in human SW620 cells assessed as reduction in beta-catenin protein level at 1 to 30 uM by Western blot analysis; assay type: cell-based
Outline: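 SW620 cells treated with a dose range of compound and lysed in RIPA buffer with protease inhibitor. Protein at 2 mg/mL, denatured at 98 °C for 5 min, run on 7.5% SDS-PAGE and transferred to nitrocellulose. Blocked in 5% BSA; rabbit anti-β-catenin (1:2,000) overnight at 4 °C with β-actin as loading control. HRP secondary (1:8000), 2 h; ECL detection.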

Homo sapiens [6] = species on record: Homo sapiens; test: Inhibition of Wnt/beta-Catenin signaling in human SW620 cells assessed as reduction in c-Myc mRNA expression at 10 uM incubated for 24 hrs by real-time PCR analysis; assay type: cell-based
Outline: (§2)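 SW620 cells (RPMI 1640, 10% FBS) in 6-well plates, incubated 24 h, then treated with compound at several concentrations, three replicates each, for 24 h. Total RNA isolated with Trizol/phenol-chloroform; 2 µg reverse transcribed; Wnt target gene mRNA quantified by PCR.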

Homo sapiens [7] = species on record: Homo sapiens; test: Inhibition of Wnt/beta-Catenin signaling in human SW620 cells assessed as reduction in S100A4 mRNA expression at 10 uM incubated for 24 hrs by real-time PCR analysis; assay type: cell-based; outline: as §2
[8] = molecular target: AMP-activated protein kinase, AMPK (Homo sapiens) (UniProt P54646+O43741+P54619+Q9UGJ0+Q9Y478+Q13131+Q9UGI9); test: Activation of AMPK in human SW620 cells assessed as increase in ACC phosphorylation incubated for 24 hrs by Western blot analysis; assay type: cell-based; outline: as §1
SW480 [9] = test: Inhibition of colony formation in human SW480 cells incubated for 14 days by crystal violet staining based assay; assay type: functional, cell-based
Outline: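 SW480, SW620 or HT29 cells seeded at 300/well in 3 mL medium in 6-well plates with a concentration series of compound. After 14 days, fixed in 4% formaldehyde and stained with 0.5% crystal violet in 25% aqueous MeOH; colonies photographed.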

SW-620 [10] = test: Growth inhibition of human SW620 cells transfected with lentivrus-encoding shRNA against Axin-1 incubated for 72 hrs by Cell-titer-fluor reagent based assay; assay type: functional; settings: SW-620, 72 h
Outline: (§3)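 SW620 cells, parental, overexpressing β-catenin S33Y, or with Axin-1 knocked down by lentiviral shRNA. Treated with compound or vehicle for 72 h.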

SW-620 [11] = test: Growth inhibition of human SW620 cells incubated for 72 hrs by Cell-titer-fluor reagent based assay; assay type: functional; settings: SW-620, 72 h; outline: as §3
SW-620 [12] = test: Induction of apoptosis in human SW620 cells assessed as early apoptotic cells level at 1 uM incubated for 48 hrs by AAD-7 and FITC-annexin-V staining based flow cytometry (reference value: 18.6%); assay type: functional
SW-620 [13] = test: Induction of apoptosis in human SW620 cells assessed as early apoptotic cells level at 3 uM incubated for 48 hrs by AAD-7 and FITC-annexin-V staining based flow cytometry (reference value: 18.6%); assay type: functional
SW-620 [14] = test: Induction of apoptosis in human SW620 cells assessed as late apoptotic cells level at 10 uM incubated for 48 hrs by AAD-7 and FITC-annexin-V staining based flow cytometry (reference value: 7.6%); assay type: functional
[15] = molecular target: Serine/threonine-protein kinase Nek6 (Homo sapiens) (UniProt Q9HC98); test: Inhibition of NEK6 (unknown origin) at 1000 nM relative to control
Outline: (§4)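 Single-concentration screen at 1000 nM against a 273-kinase panel, reported as percent inhibition.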

[16] = molecular target: Serine/threonine-protein kinase PAK 3 (Homo sapiens) (UniProt O75914); test: Inhibition of PAK3 (unknown origin) at 1000 nM relative to control; outline: as §4
[17] = molecular target: Proto-oncogene tyrosine-protein kinase Src (Homo sapiens) (UniProt P12931); test: Inhibition of SRC (unknown origin) at 1000 nM relative to control; outline: as §4
[18] = AUC (0 to infinity) in C57BL/6J mouse at 5 mg/kg, iv by UPLC-MS analysis; assay type: ADME, organism-based; design: dose 5 mg/kg, route intravenous, time infinity; settings: in vivo
Outline: (§5)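 Male C57BL/6J mice, 2-3 months, 23-26 g. Single 5 mg/kg dose in 5% Kolliphor in saline, given iv (n=3) or by oral gavage (n=5). Tail-vein blood taken at 0.25, 0.5, 1, 4, 8 and 12 h and spun to plasma. Plasma analysed by LC-MS/MS on a triple quadrupole with a C18 column. Parameters from non-compartmental analysis.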

[19] = AUC (0 to infinity) in C57BL/6J mouse at 5 mg/kg, po by UPLC-MS analysis; assay type: ADME, organism-based; design: dose 5 mg/kg, time infinity, route oral; settings: in vivo; outline: as §5
[20] = Half life in C57BL/6J mouse at 5 mg/kg, po by UPLC-MS analysis; assay type: ADME, organism-based; settings: in vivo; outline: as §5
SW-620 [21] = test: Antitumor activity against human SW620 cells xenografted in nude mouse assessed as reduction in tumor volume at 10 mg/kg, ip QD for 32 consecutive days; assay type: functional, organism-based
Outline: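 Six-week-old nude mice injected subcutaneously with 2×10^6 SW620 cells. Randomised at mean tumor volume 100–200 mm³ (n=6/group). Given 10 or 50 mg/kg ip daily for 32 consecutive days; vehicle 10% DMSO, 10% Kolliphor, 80% saline. Tumor volume measured every other day. Tumors weighed after euthanasia at day 32. t test against vehicle.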

[22] = Toxicity in C57BL/6 mouse assessed as effect on body weight at 100 mg/kg/day, ip for 21 days; assay type: organism-based; settings: in vivo, 504 h
[23] = Toxicity in C57BL/6 mouse assessed as effect on AST level at 100 mg/kg/day, ip for 21 days; assay type: organism-based; settings: in vivo, 504 h
[24] = Toxicity in C57BL/6 mouse assessed as effect on ALT level at 100 mg/kg/day, ip for 21 days; assay type: organism-based; settings: in vivo, 504 h
[25] = Toxicity in C57BL/6 mouse assessed as effect on BUN level at 100 mg/kg/day, ip for 21 days; assay type: organism-based; settings: in vivo, 504 h
[26] = Toxicity in C57BL/6 mouse assessed as effect on total protein level at 100 mg/kg/day, ip for 21 days; assay type: organism-based; settings: in vivo, 504 h

Proto-oncogene tyrosine-protein kinase Src (Homo sapiens), sequence (P12931 2-536 limits assumed): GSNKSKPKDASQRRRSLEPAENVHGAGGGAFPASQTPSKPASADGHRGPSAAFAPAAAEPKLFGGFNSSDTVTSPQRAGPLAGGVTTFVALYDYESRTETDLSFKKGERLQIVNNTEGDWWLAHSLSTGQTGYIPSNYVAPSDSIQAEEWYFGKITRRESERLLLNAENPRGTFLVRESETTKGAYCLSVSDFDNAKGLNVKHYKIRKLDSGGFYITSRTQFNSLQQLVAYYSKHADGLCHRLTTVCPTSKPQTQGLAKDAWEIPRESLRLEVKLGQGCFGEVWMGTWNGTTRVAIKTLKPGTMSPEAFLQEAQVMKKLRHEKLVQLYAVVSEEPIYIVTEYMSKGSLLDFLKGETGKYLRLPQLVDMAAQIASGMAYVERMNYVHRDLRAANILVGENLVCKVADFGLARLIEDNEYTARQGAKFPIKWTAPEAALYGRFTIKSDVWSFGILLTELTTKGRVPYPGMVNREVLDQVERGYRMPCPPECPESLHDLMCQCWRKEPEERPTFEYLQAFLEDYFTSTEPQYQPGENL
Serine/threonine-protein kinase PAK 3 (Homo sapiens), sequence (O75914 whole entry, looked up): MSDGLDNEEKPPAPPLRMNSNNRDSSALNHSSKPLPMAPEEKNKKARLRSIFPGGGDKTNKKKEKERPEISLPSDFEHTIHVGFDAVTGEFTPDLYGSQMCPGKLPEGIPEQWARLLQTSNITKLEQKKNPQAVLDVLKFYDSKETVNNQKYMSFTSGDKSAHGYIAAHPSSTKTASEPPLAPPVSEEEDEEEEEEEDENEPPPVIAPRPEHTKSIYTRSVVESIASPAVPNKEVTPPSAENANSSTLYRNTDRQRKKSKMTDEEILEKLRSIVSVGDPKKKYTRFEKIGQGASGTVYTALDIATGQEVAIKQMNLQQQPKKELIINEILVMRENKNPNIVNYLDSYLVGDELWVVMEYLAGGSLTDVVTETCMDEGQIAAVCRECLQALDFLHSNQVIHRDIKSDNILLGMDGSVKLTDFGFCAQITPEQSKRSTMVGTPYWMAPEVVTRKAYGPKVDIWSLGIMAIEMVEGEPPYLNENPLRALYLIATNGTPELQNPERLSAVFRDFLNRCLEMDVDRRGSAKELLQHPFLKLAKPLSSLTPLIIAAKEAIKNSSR
Serine/threonine-protein kinase Nek6 (Homo sapiens), sequence (Q9HC98 whole entry): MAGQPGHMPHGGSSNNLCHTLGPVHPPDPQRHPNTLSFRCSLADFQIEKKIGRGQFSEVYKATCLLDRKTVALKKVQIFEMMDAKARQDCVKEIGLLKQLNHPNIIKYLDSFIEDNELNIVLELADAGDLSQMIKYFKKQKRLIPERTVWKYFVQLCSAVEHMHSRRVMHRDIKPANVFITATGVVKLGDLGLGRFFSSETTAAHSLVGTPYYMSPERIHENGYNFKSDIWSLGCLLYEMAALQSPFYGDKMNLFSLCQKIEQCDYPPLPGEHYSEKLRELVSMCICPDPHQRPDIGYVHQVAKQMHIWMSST

Cc1c(C(=O)Nc2ccc3ccccc3n2)cnn1-c1ccccc1Br
inhibition of growth at 50 µM (SW480 [1]): > 50% | GI50 (SW480 [2]): 2400 nM | IC50 [3]: 1.15 nM | Activity (SW-620 [4]): Dose-dependent effect | inhibition (Homo sapiens [5]): Active | inhibition (Homo sapiens [6]): Active | inhibition (Homo sapiens [7]): Active | Activity [8]: Dose-dependent effect | inhibition (SW480 [9]): Dose-dependent effect | IC50 (SW-620 [10]): 85.4 nM | IC50 (SW-620 [11]): 11.6 nM | Activity (SW-620 [12]): 23.4% | Activity (SW-620 [13]): 35.7% | Activity (SW-620 [14]): 20% | inhibition [15]: Active | inhibition [16]: Active | inhibition [17]: Active | AUC(0-inf) [18]: 57500 ng·h/mL | AUC(0-inf) [19]: 13200 ng·h/mL | half-life [20]: 2.9 h | Activity (SW-620 [21]): Active | Activity [22]: Non-Toxic | Activity [23]: Non-Toxic | Activity [24]: Non-Toxic | Activity [25]: Non-Toxic | Activity [26]: Non-Toxic
